Test results published in ChEMBL document CHEMBL3272288, “Cannabinoids. Synthesis and central nervous system activity of 8-substituted 10-hydroxy-5,5-dimethyl-5H-[1]benzopyrano[4,3-c]pyridine and derivatives” (1977).
Active and inactive are the calls of the source. The calls are words filed in the database; no cut-off is given here.

Key:
Mus musculus [1] = test: Antidepressant activity in mouse assessed as potentiation of (+/-)Dopa-induced motor responses at 5 mg/kg, po challenged with Dopa after 4 hrs compound treatment; type: functional, organism-based; set-up: dose 5 mg/kg
Rattus norvegicus [2] = test: Analgesic activity in po dosed Sprague-Dawley rat by tail flick assay; type: functional
Felis catus [3] = test: Sedative-hypnotic activity in cat assessed as change in total sleep time at 5 mg/kg, po after 12 hrs; type: functional
Method in brief: (§1)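 Total sleep time was recorded 12 h after drug, with two or more cats per dose. The value is the change in minutes from paired control experiments; a negative value means decreased sleep.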

Rattus norvegicus [4] = test: Hyperexcitability activity in Long-Evens black-hooded rat assessed as behavioral responses to tactile stimulation at 80 mg/kg, po; type: functional, organism-based; set-up: dose 80 mg/kg
Method in brief: (§2)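 Rats randomly split into groups of four, dosed orally, then held singly in a sound-attenuated room. At 1, 2, 3 and 4 h each was probed with a wooden rod and scored for exaggerated motor reaction, squeaking and biting (maximum 16 per response). Index is the summed score of the three responses divided by the maximum of 48.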

Rattus norvegicus [5] = test: Hyperexcitability activity in Long-Evens black-hooded rat assessed as behavioral responses to tactile stimulation at 20 mg/kg, po; type: functional, organism-based; set-up: dose 20 mg/kg; method in brief: as §2
Rattus norvegicus [6] = test: Antipsychotic activity in Long-Evens rat assessed as increase in methamphetamine-induced hyperactivity at 10 mg/kg, po; type: functional
Rattus norvegicus [7] = test: Antipsychotic activity in Long-Evens rat assessed as increase in methamphetamine-induced hyperactivity at 20 mg/kg, po; type: functional
Mus musculus [8] = test: Analgesic activity in po dosed mouse assessed as inhibition of acetic acid-induced writhing; type: functional
Mus musculus [9] = test: Antianxiety activity in albino BALB/cJ mouse assessed as decrease in foot shock-induced fighting behavior at 5 mg/kg, po by tranquilizer activity test; type: functional
Rattus norvegicus [10] = test: Antianxiety activity in Long-Evens rat assessed as decrease in motor activity at 10 mg/kg, po by tranquilizer activity test; type: functional
Canis familiaris = test: Antianxiety activity in po dosed beagle-like dog assessed as minimum dose required to produce moderate ataxia; type: functional, Canis lupus familiaris
Method in brief: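 Minimum dose producing ataxia, with two or more dogs per dose.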

Rattus norvegicus [11] = test: Antipsychotic activity in Long-Evens rat assessed as reduction in methamphetamine-induced hyperactivity at 5 mg/kg, po; type: functional
Felis catus [12] = test: Sedative-hypnotic activity in cat assessed as change in total sleep time at 0.1 mg/kg, po after 12 hrs; type: functional; method in brief: as §1
Felis catus [13] = test: Sedative-hypnotic activity in cat assessed as change in total sleep time at 1 mg/kg, po after 12 hrs; type: functional; method in brief: as §1
Mus musculus [14] = test: Antianxiety activity in albino BALB/cJ mouse assessed as decrease in foot shock-induced fighting behavior at 10 mg/kg, po by tranquilizer activity test; type: functional
Rattus norvegicus [15] = test: Antianxiety activity in Long-Evens rat assessed as decrease in motor activity at 5 mg/kg, po by tranquilizer activity test; type: functional
Felis catus [16] = test: Sedative-hypnotic activity in cat assessed as change in total sleep time at 0.5 mg/kg, po after 12 hrs; type: functional; method in brief: as §1
Rattus norvegicus [17] = test: Hyperexcitability activity in Long-Evens black-hooded rat assessed as behavioral responses to tactile stimulation at 10 mg/kg, po; type: functional, organism-based; set-up: dose 10 mg/kg; method in brief: as §2
Rattus norvegicus [18] = test: Antipsychotic activity in Long-Evens rat assessed as increase in methamphetamine-induced hyperactivity at 5 mg/kg, po; type: functional
Rattus norvegicus [19] = test: Antipsychotic activity in Long-Evens rat assessed as reduction in methamphetamine-induced hyperactivity at 10 mg/kg, po; type: functional
Rattus norvegicus [20] = test: Antipsychotic activity in Long-Evens rat assessed as reduction in methamphetamine-induced hyperactivity at 20 mg/kg, po; type: functional
Rattus norvegicus [21] = test: Antianxiety activity in Long-Evens rat assessed as decrease in motor activity at 2 mg/kg, po by tranquilizer activity test; type: functional
Mus musculus [22] = test: Increase in foot shock-induced fighting behavior in albino BALB/cJ mouse at 5 mg/kg, po by tranquilizer activity test; type: functional
Rattus norvegicus [23] = test: Antianxiety activity in Long-Evens rat assessed as decrease in motor activity at 20 mg/kg, po by tranquilizer activity test; type: functional
Rattus norvegicus [24] = test: Antipsychotic activity in Long-Evens rat assessed as reduction in methamphetamine-induced hyperactivity at 2 mg/kg, po; type: functional
Felis catus [25] = test: Sedative-hypnotic activity in cat assessed as change in total sleep time at 0.25 mg/kg, po after 12 hrs; type: functional; method in brief: as §1
Felis catus [26] = test: Sedative-hypnotic activity in cat assessed as change in total sleep time at 2.5 mg/kg, po after 12 hrs; type: functional; method in brief: as §1

Row | Compound | Activity (Mus musculus [1]) | ED50 (Rattus norvegicus [2]) [mg/kg] | ED50 (Mus musculus [8]) [mg/kg] | inhibition in vivo at 10 mg/kg (Rattus norvegicus [10]) [%] | Activity (Canis familiaris) [mg/kg] | inhibition in vivo at 5 mg/kg (Rattus norvegicus [11]) [%] | inhibition in vivo at 10 mg/kg (Mus musculus [14]) [%] | inhibition in vivo at 5 mg/kg (Rattus norvegicus [15]) [%] | Activity (Rattus norvegicus [17]) | inhibition in vivo at 10 mg/kg (Rattus norvegicus [19]) [%] | further results
1 | CCCCCC(C)C(C)c1cc(OCCCN2CCOCC2)c2c(c1)OC(C)(C)c1ccncc1-2.Cl (stereo not drawn) | Active | > 40 |  |  |  |  |  |  |  |  | Time (Felis catus [3]): -11 min; Activity (Rattus norvegicus [4]): inactive; Activity (Rattus norvegicus [5]): inactive; Activity (Rattus norvegicus [6]): 13%; Activity (Rattus norvegicus [7]): 28%
2 | C#CCN1CCC2=C(C1)c1c(O)cc(C(C)C(C)CCCCC)cc1OC2(C)C (stereo not drawn) | Active | 13.8 | 4.3 | 51 | 1 | 59 |  |  |  |  | inhibition in vivo at 5 mg/kg (Mus musculus [9]): 48%; Time (Felis catus [12]): 100 min
3 | CCCCCc1cc(O)c2c(c1)OC(C)(C)[C@@H]1CCC(C)=C[C@@H]21 [DRONABINOL] | Active | 27.2 | 43 | 39 | 4 | 15 |  |  |  |  | inhibition in vivo at 5 mg/kg (Mus musculus [9]): 36%; Time (Felis catus [13]): 29 min
4 | CCCCCC(C)C(C)c1cc(O)c2c(c1)OC(C)(C)c1cc[n+]([O-])cc1-2 (stereo not drawn) | Active | > 40 | 8.6 | 40 |  |  | 44 | 14 | inactive |  | Time (Felis catus [16]): 59 min; Activity (Rattus norvegicus [18]): 42%; Activity (Rattus norvegicus [6]): 12%
5 | C#CCOc1cc(C(C)C(C)CCCCC)cc2c1-c1cnccc1C(C)(C)O2 (stereo not drawn) | Active | > 40 | > 40 |  | 2 |  | 6 | 27 | inactive | 31 | inhibition in vivo at 20 mg/kg (Rattus norvegicus [20]): 42%; Time (Felis catus [13]): 82 min; Time (Felis catus [3]): 114 min
6 | C=CCOc1cc(C(C)CCCc2ccc(F)cc2)cc2c1-c1cnccc1C(C)(C)O2 (stereo not drawn) | Active | > 40 |  |  |  |  | 17 |  |  | 20 | inhibition in vivo at 20 mg/kg (Rattus norvegicus [20]): 27%; Activity (Rattus norvegicus [5]): inactive
7 | CCCCCC(C)C(C)c1cc(OC(C)=O)c2c(c1)OC(C)(C)c1ccncc1-2 (stereo not drawn) | Active |  | 3.3 |  | <5 | 46 | 48 | 86 |  |  | inhibition in vivo at 2 mg/kg (Rattus norvegicus [21]): 43%
8 | COc1cc(C(C)CCCc2ccc(F)cc2)cc2c1-c1cnccc1C(C)(C)O2 (stereo not drawn) | Active | > 40 |  |  | 10 |  | 65 |  |  | 48 | Time (Felis catus [3]): 121 min
9 | CC(CCCc1ccc(F)cc1)c1cc(O)c2c(c1)OC(C)(C)c1cc[n+]([O-])cc1-2 (stereo not drawn) | Active | > 40 | > 10 |  |  | 16 | 24 | 18 | inactive |  | 
10 | CCCCCC(C)C(C)c1cc(OC(=O)CCCN2CCCCC2)c2c(c1)OC(C)(C)c1ccncc1-2.Cl (stereo not drawn) | Active |  | 4 | 63 |  | 40 |  | 43 | Active |  | Activity (Mus musculus [22]): 3%
11 | CCCCCC(C)C(C)c1cc(OC)c2c(c1)OC(C)(C)c1ccncc1-2 (stereo not drawn) | Active | > 200 | 158 | 37 | 2 |  | 29 |  | inactive | 12 | inhibition in vivo at 20 mg/kg (Rattus norvegicus [23]): 46%; Time (Felis catus [13]): 58 min; Time (Felis catus [3]): 102 min; Activity (Rattus norvegicus [4]): inactive; Activity (Rattus norvegicus [18]): 15%
12 | C#CCN1CCC2=C(C1)c1c(O)cc(C(C)CCCc3ccc(F)cc3)cc1OC2(C)C (stereo not drawn) | Active | 3.7 | 5.3 | 57 | 1 | 25 | 47 |  | Active |  | Time (Felis catus [16]): 99 min
13 | CC(CCCc1ccc(F)cc1)c1cc(O)c2c(c1)OC(C)(C)c1ccncc1-2 (stereo not drawn) | Active | 5.7 | 7.1 |  |  | 40 |  | 34 |  |  | inhibition in vivo at 5 mg/kg (Mus musculus [9]): 58%
14 | CCCCCC(C)C(C)c1cc(OC(=O)OCC)c2c(c1)OC(C)(C)c1ccncc1-2 (stereo not drawn) | Active |  | 5.2 |  |  | 66 | 12 | 93 |  |  | inhibition in vivo at 2 mg/kg (Rattus norvegicus [24]): 37%
15 | CCCCCC(C)C(C)c1cc(OCCCN2CCCCC2)c2c(c1)OC(C)(C)c1ccncc1-2.Cl (stereo not drawn) | Active | > 40 |  |  |  |  |  |  |  | 15 | Time (Felis catus [3]): -153 min; Activity (Rattus norvegicus [4]): inactive; Activity (Rattus norvegicus [5]): inactive
16 | CCCCCC(C)C(C)c1cc(O)c2c(c1)OC(C)(C)c1ccncc1-2 (stereo not drawn) | Active | 3.07 | 3.3 |  | <1 | 61 | 36 | 79 |  |  | inhibition in vivo at 5 mg/kg (Mus musculus [9]): 29%; Time (Felis catus [12]): 225 min; Time (Felis catus [25]): 193 min
17 | CCCCCC(C)C(C)c1cc(OCC2CC2)c2c(c1)OC(C)(C)c1ccncc1-2 (stereo not drawn) | Active | > 40 |  |  |  |  |  |  |  | 1 | Time (Felis catus [26]): 105 min; Activity (Rattus norvegicus [4]): inactive; Activity (Rattus norvegicus [5]): inactive
